Source: ChEMBL document CHEMBL1153728, “Quercetin reduces inflammatory pain: inhibition of oxidative stress and cytokine production” (2009)
Active and inactive are the calls of the source.

Experiments:
Mus musculus [1] = test: Antinociceptive activity in Swiss mouse assessed as inhibition of carrageenan-induced mechanical hypernociception at 100 mg/kg, ip dosed 3 hrs before carrageenan challenge measured after 3 hrs by electronic pressure-meter test; assay type: functional, organism-based; parameters: dose 100 mg/kg
How it was run: (§1)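 Male Swiss mice given 100 mg/kg ip at 12, 6, 3 h or 30 min before intraplantar carrageenin (100 µg/paw). Mechanical withdrawal threshold by electronic pressure-meter (mean of three readings) at 1, 3 and 5 h after stimulus, expressed as change from baseline.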

Mus musculus [2] = test: Muscle relaxant activity in Swiss mouse assessed as motor response at 100 mg/kg, ip after 3 hrs 30 mins by rotarod test; assay type: functional, organism-based; parameters: dose 100 mg/kg
Mus musculus [3] = test: Inhibition of CXCL1-induced neutrophil recruitment in Swiss mouse subcutaneous plantar tissue assessed as myeloperoxidase activity at 100 mg/kg, ip dosed 30 mins before CXCL1 challenge measured after 3 hrs by spectrophotometry; assay type: functional, organism-based; parameters: dose 100 mg/kg
How it was run: (§2)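 Mice given ip 100 mg/kg 30 min before intraplantar carrageenin (100 µg/paw), TNFα (300 pg/paw) or CXCL1 (20 ng/paw). Plantar tissue taken 3 h later into 50 mM K2HPO4 pH 6.0 with 0.5% HTAB, homogenized, centrifuged. Supernatant read with o-dianisidine/H2O2 at 450 nm, compared to neutrophil standard curve.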

Mus musculus [4] = test: Antioxidant activity in ip dosed Swiss mouse assessed as inhibition of carrageenan-induced reduction in GSH level dosed 30 mins before carrageenan challenge measured after 3 hrs by fluorescence spectrophotometry; assay type: functional, organism-based
How it was run: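 Swiss mice dosed ip 10-100 mg/kg 30 min before intraplantar carrageenin (100 µg/paw) or saline. Plantar skin from five mice pooled 3 h later, homogenized in 100 mM NaH2PO4 pH 8.0/5 mM EGTA, TCA-precipitated. Supernatant reacted with OPT 15 min, fluorescence ex 350/em 420 nm against 0-40 µM GSH standard, in triplicate.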

Mus musculus [5] = test: Antinociceptive activity in Swiss mouse assessed as inhibition of carrageenan-induced mechanical hypernociception at 3 to 100 mg/kg, ip administered 30 mins before carrageenan challenge measured after 3 hrs by electronic pressure-meter test; assay type: functional; details: dose mg/kg 3-100; route intraperitoneal
How it was run: (§3)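 Male Swiss mice dosed ip (3-100 mg/kg) or po (30-300 mg/kg) in 20% Tween 80/saline 30 min before intraplantar carrageenin (100 µg/paw). Pressure-meter withdrawal threshold (average of three readings) before and 3 h after; Δ threshold in g; n = 5; one-way ANOVA with Tukey test.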

Mus musculus [6] = test: Analgesic activity in Swiss mouse assessed as reaction time taken to jump or lick paw at 8 mg/kg, ip after 60 mins of administration by hot plate test; assay type: functional, organism-based; parameters: dose 8 mg/kg
How it was run: (§4)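 Male Swiss mice (25-30 g) placed in glass cylinder on hot plate at 55 °C. Two control latencies taken at least 10 min apart; latency rechecked 30 and 60 min after ip dosing. Endpoint is jumping or paw licking, 30 s cutoff.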

Mus musculus [7] = test: Antinociceptive activity in Swiss mouse assessed as inhibition of dopamine-induced mechanical hypernociception at 100 mg/kg, ip dosed 30 mins before dopamine challenge measured after 3 hrs by electronic pressure-meter test; assay type: functional, organism-based; parameters: dose 100 mg/kg
Mus musculus [8] = test: Antinociceptive activity in ip dosed Swiss mouse assessed as inhibition of carrageenan-induced mechanical hypernociception administered 30 mins before carrageenan challenge measured after 3 hrs by electronic pressure-meter test; assay type: functional, organism-based; how it was run: as §3
Mus musculus [9] = test: Antiinflammatory activity in Swiss mouse assessed as inhibition of carrageenan-induced paw edema at 100 mg/kg, ip dosed 30 mins before carrageenan challenge measured after 0.5 to 3 hrs; assay type: functional, organism-based; parameters: dose 100 mg/kg
How it was run: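 Male Swiss mice; ip pretreatment 30 min before intraplantar carrageenin (100 µg/paw). Paw measured with calliper before and at 30, 60, 120, 180 min after stimulus; edema = VT minus Vo per mouse.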

Mus musculus [10] = test: Inhibition of carrageenan-induced IL1-beta production in Swiss mouse subcutaneous plantar tissue at 100 mg/kg, ip dosed 30 mins before carrageenan challenge measured after 3 hrs by ELISA; assay type: functional; details: sc
How it was run: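 Mice dosed ip 100 mg/kg 30 min before intraplantar carrageenin (100 µg/paw). Paw skin removed 3 h later under terminal anesthesia, homogenized in protease-inhibitor buffer. IL-1β measured by ELISA as pg/paw, with saline-injected controls; n = 5.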

Mus musculus [11] = test: Analgesic activity in Swiss mouse assessed as reaction time taken to jump or lick paw at 8 mg/kg, ip after 30 mins of administration by hot plate test; assay type: functional, organism-based; parameters: dose 8 mg/kg; how it was run: as §4
Mus musculus [12] = test: Antinociceptive activity in Swiss mouse assessed as inhibition of carrageenan-induced mechanical hypernociception at 300 mg/kg, po dosed 30 mins before carrageenan challenge measured after 3 hrs by electronic pressure-meter test; assay type: functional; how it was run: as §3
Mus musculus [13] = test: Inhibition of TNF-alpha-induced neutrophil recruitment in Swiss mouse subcutaneous plantar tissue assessed as myeloperoxidase activity at 100 mg/kg, ip dosed 30 mins before TNFalpha challenge measured after 3 hrs by spectrophotometry; assay type: functional, organism-based; parameters: dose 100 mg/kg; how it was run: as §2
Mus musculus [14] = test: Antinociceptive activity in Swiss mouse assessed as inhibition of PGE2-induced mechanical hypernociception at 100 mg/kg, ip dosed 30 mins before PGE2 challenge measured after 3 hrs by electronic pressure-meter test; assay type: functional, organism-based; parameters: dose 100 mg/kg
Mus musculus [15] = test: Antinociceptive activity against formalin-induced pain in Swiss mouse assessed as inhibition of paw licking response during second phase at 100 mg/kg, ip dosed 30 mins before formalin challenge measured for 0 to 30 mins; assay type: functional, organism-based; parameters: dose 100 mg/kg
How it was run: (§5)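 Male Swiss mice dosed ip (100 mg/kg, vehicle 20% Tween 80 in saline) 30 min before intraplantar formalin 0.1% (25 µL). Paw flinches and licking time counted 0-30 min in 5-min intervals, separating first and second phases; n = 6.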

Mus musculus [16] = test: Analgesic activity in Swiss mouse assessed as reaction time taken to jump or lick paw at 100 mg/kg, ip after 30 mins of administration by hot plate test; assay type: functional, organism-based; parameters: dose 100 mg/kg; how it was run: as §4
Mus musculus [17] = test: Analgesic activity in Swiss mouse assessed as reaction time taken to jump or lick paw at 100 mg/kg, ip after 60 mins of administration by hot plate test; assay type: functional, organism-based; parameters: dose 100 mg/kg; how it was run: as §4
Mus musculus [18] = test: Antinociceptive activity against formalin-induced pain in Swiss mouse assessed as inhibition of hind paw flinching response during second phase of response at 100 mg/kg, ip dosed 30 mins before formalin challenge measured for 0 to 30 mins; assay type: functional, organism-based; parameters: dose 100 mg/kg; how it was run: as §5
Mus musculus [19] = test: Antinociceptive activity in Swiss mouse assessed as inhibition of CXCL1-induced mechanical hypernociception at 100 mg/kg, ip dosed 30 mins before CXCL1 challenge measured after 3 hrs by electronic pressure-meter test; assay type: functional; details: route intraperitoneal
Mus musculus [20] = test: Inhibition of carrageenan-induced neutrophil recruitment in Swiss mouse subcutaneous plantar tissue assessed as myeloperoxidase activity at 100 mg/kg, ip dosed 30 mins before carrageenan challenge measured after 3 hrs by spectrophotometry; assay type: functional, organism-based; parameters: dose 100 mg/kg; how it was run: as §2
Mus musculus [21] = test: Antinociceptive activity in ip dosed Swiss mouse assessed as inhibition of acetic acid-induced writhing response administered 30 mins before acetic acid challenge measured for 20 mins; assay type: functional, organism-based
How it was run: (§6)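 Male Swiss mice pretreated ip (3-100 mg/kg) 30 min before ip acetic acid 0.6% v/v (10 mL/kg) or phenyl-p-benzoquinone 1890 µg/kg in 2% DMSO/saline. Cumulative writhing score counted over 20 min; n = 7.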

Mus musculus [22] = test: Antinociceptive activity in Swiss mouse assessed as inhibition of TNF-alpha-induced mechanical hypernociception at 100 mg/kg, ip dosed 30 mins before TNFalpha challenge measured after 3 hrs by electronic pressure-meter test; assay type: functional; details: route intraperitoneal
Mus musculus [23] = test: Antinociceptive activity in Swiss mouse assessed as inhibition of carrageenan-induced mechanical hypernociception at 100 mg/kg, ip dosed 30 mins before carrageenan challenge measured after 1 to 5 hrs by electronic pressure-meter test; assay type: functional, organism-based; parameters: dose 100 mg/kg; how it was run: as §1
Mus musculus [24] = test: Antinociceptive activity in ip dosed Swiss mouse assessed as inhibition of phenyl-p-benzoquinone-induced writhing response administered 30 mins before phenyl-p-benzoquinone challenge measured for 20 mins; assay type: functional, organism-based; how it was run: as §6

O=c1c(O)c(-c2ccc(O)c(O)c2)oc2cc(O)cc(O)c12 [QUERCETIN]
inactive: Activity (Mus musculus [2]) | Activity (Mus musculus [3]) | Activity (Mus musculus [7]) | Activity (Mus musculus [13]) | Activity (Mus musculus [14]) | Activity (Mus musculus [16]) | Activity (Mus musculus [17]) | Activity (Mus musculus [20])
active: inhibition (Mus musculus [1]) | inhibition (Mus musculus [4]) Dose-dependent effect | Activity (Mus musculus [6]) | inhibition (Mus musculus [8]) Dose-dependent effect | inhibition (Mus musculus [9]) | Activity (Mus musculus [11]) | Activity (Mus musculus [15]) | Activity (Mus musculus [18]) | inhibition (Mus musculus [21]) Dose-dependent effect | inhibition (Mus musculus [23]) | inhibition (Mus musculus [24]) Dose-dependent effect
59%: inhibition (INH) (Mus musculus [5])
55%: inhibition in vivo at 300 mg/kg (Mus musculus [12])
36%: inhibition in vivo at 100 mg/kg (Mus musculus [10])
43%: inhibition in vivo at 100 mg/kg (Mus musculus [19])
51%: inhibition in vivo at 100 mg/kg (Mus musculus [22])
